From ChEMBL document CHEMBL4689842, “EUbOPEN Chemogenomics Library wave 1” (2021)

Assays:
Assay type in all cases: toxicity, cell-based
Fibroblast [1] = assay: Multiplex assay against human fibroblast
Outline: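 Per cents of healthy-nucleus cells form the tubulin, mitochondrial-mass and membrane-permeability phenotype values. Live cells were stained at seeding with Hoechst33342, BioTracker Green Microtubule Cytoskeleton Dye, MitoTracker Red and Annexin V Alexa Fluor 680. After compound addition they were imaged on a CQ1 microscope at 37°C and 5% CO2, and CellPathfinder machine-learning gating split them into Hoechst high-intensity objects or normal cells, normal cells into healthy, pyknosed or fragmented nuclei, and pyknosed cells into mitotic or apoptotic.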

U2OS = assay: Incucyte cell viability with U2OS; settings: human, 10 µM, compound concentration 10 uM; note: filed as whole numbers so only -1 and 0 and 1 occur
Fibroblast [2] = assay: Incucyte cell viability with human fibroblast; settings: 10 µM, compound concentration 10 uM; note: filed as whole numbers so only -1 and 0 and 1 occur
HEK-293T = assay: Incucyte cell viability with HEK293T; settings: human, 10 µM, compound concentration 10 uM; note: filed as whole numbers so only -1 and 0 and 1 occur
[3] = 24 h, 10 µM, compound concentration 10 uM, replicate 1
[4] = 24 h, 10 µM, compound concentration 10 uM, replicate 2
[5] = 48 h, 1 µM, compound concentration 1 uM, replicate 1
[6] = 48 h, 1 µM, compound concentration 1 uM, replicate 2
[7] = 48 h, 10 µM, compound concentration 10 uM, replicate 1
[8] = 48 h, 10 µM, compound concentration 10 uM, replicate 2
[9] = 6 h, replicate number 1, timepoint 6 hours
[10] = 12 h, replicate number 1, timepoint 12 hours
[11] = 18 h, replicate number 1, timepoint 18 hours
[12] = 24 h, replicate number 1, timepoint 24 hours

SMILES: COc1ccc(NS(=O)(=O)c2sc3ccc(Cl)cc3c2C)cc1N1CCNCC1.Cl
- Population Normal (%) (Fibroblast [1]; [3]): 74%
- Population Pyknosed Nuclei (%) (Fibroblast [1]; [3]): 25%
- Population Tubulin-Different-Phenotype (%) (Fibroblast [1]; [3]): 80%
- Total Cell Count (Fibroblast [1]; [3]): 226
- Population Apoptotic (%) (Fibroblast [1]; [4]): 68%
- Population Fragmented Nuclei (%) (Fibroblast [1]; [4]): 16%
- Population Healthy Nuclei (%) (Fibroblast [1]; [4]): 47%
- Population Hoechst High Intensity Objects (%) (Fibroblast [1]; [4]): 2%
- Population Membrane Permeable-Phenotype (%) (Fibroblast [1]; [4]): 55%
- Population Mitochondria Different-Phenotype (%) (Fibroblast [1]; [4]): 97%
- Population Mitotic Cells (%) (Fibroblast [1]; [4]): 32%
- Population Normal (%) (Fibroblast [1]; [4]): 97%
- Population Pyknosed Nuclei (%) (Fibroblast [1]; [4]): 35%
- Population Tubulin-Different-Phenotype (%) (Fibroblast [1]; [4]): 91%
- Total Cell Count (Fibroblast [1]; [4]): 51
- Population Apoptotic (%) (Fibroblast [1]; [5]): 66%
- Population Fragmented Nuclei (%) (Fibroblast [1]; [5]): 38%
- Population Healthy Nuclei (%) (Fibroblast [1]; [5]): 47%
- Population Hoechst High Intensity Objects (%) (Fibroblast [1]; [5]): 20%
- Population Membrane Permeable-Phenotype (%) (Fibroblast [1]; [5]): 17%
- Population Mitochondria Different-Phenotype (%) (Fibroblast [1]; [5]): 0%
- Population Mitotic Cells (%) (Fibroblast [1]; [5]): 33%
- Population Normal (%) (Fibroblast [1]; [5]): 79%
- Population Pyknosed Nuclei (%) (Fibroblast [1]; [5]): 14%
- Population Tubulin-Different-Phenotype (%) (Fibroblast [1]; [5]): 21%
- Total Cell Count (Fibroblast [1]; [5]): 134
- Population Apoptotic (%) (Fibroblast [1]; [6]): 100%
- Population Fragmented Nuclei (%) (Fibroblast [1]; [6]): 53%
- Population Healthy Nuclei (%) (Fibroblast [1]; [6]): 45%
- Population Hoechst High Intensity Objects (%) (Fibroblast [1]; [6]): 25%
- Population Membrane Permeable-Phenotype (%) (Fibroblast [1]; [6]): 9%
- Population Mitochondria Different-Phenotype (%) (Fibroblast [1]; [6]): 1%
- Population Mitotic Cells (%) (Fibroblast [1]; [6]): 0%
- Population Normal (%) (Fibroblast [1]; [6]): 74%
- Population Pyknosed Nuclei (%) (Fibroblast [1]; [6]): 1%
- Population Tubulin-Different-Phenotype (%) (Fibroblast [1]; [6]): 49%
- Total Cell Count (Fibroblast [1]; [6]): 219
- Population Apoptotic (%) (Fibroblast [1]; [7]): 86%
- Population Fragmented Nuclei (%) (Fibroblast [1]; [7]): 33%
- Population Healthy Nuclei (%) (Fibroblast [1]; [7]): 44%
- Population Hoechst High Intensity Objects (%) (Fibroblast [1]; [7]): 42%
- Population Membrane Permeable-Phenotype (%) (Fibroblast [1]; [7]): 10%
- Population Mitochondria Different-Phenotype (%) (Fibroblast [1]; [7]): 46%
- Population Mitotic Cells (%) (Fibroblast [1]; [7]): 13%
- Population Normal (%) (Fibroblast [1]; [7]): 57%
- Population Pyknosed Nuclei (%) (Fibroblast [1]; [7]): 21%
- Population Tubulin-Different-Phenotype (%) (Fibroblast [1]; [7]): 73%
- Total Cell Count (Fibroblast [1]; [7]): 191
- Population Apoptotic (%) (Fibroblast [1]; [8]): 93%
- Population Fragmented Nuclei (%) (Fibroblast [1]; [8]): 34%
- Population Healthy Nuclei (%) (Fibroblast [1]; [8]): 26%
- Population Hoechst High Intensity Objects (%) (Fibroblast [1]; [8]): 24%
- Population Membrane Permeable-Phenotype (%) (Fibroblast [1]; [8]): 22%
- Population Mitochondria Different-Phenotype (%) (Fibroblast [1]; [8]): 54%
- Population Mitotic Cells (%) (Fibroblast [1]; [8]): 6%
- Population Normal (%) (Fibroblast [1]; [8]): 75%
- Population Pyknosed Nuclei (%) (Fibroblast [1]; [8]): 39%
- Population Tubulin-Different-Phenotype (%) (Fibroblast [1]; [8]): 72%
- Total Cell Count (Fibroblast [1]; [8]): 111
- Growth Rate (U2OS; [9]): 0
- Growth Rate (U2OS; [10]): 0
- Growth Rate (U2OS; [11]): 0
- Growth Rate (U2OS; [12]): 0
- Growth Rate (Fibroblast [2]; 0 h, replicate number 1, timepoint 0 hours): 1
- Growth Rate (Fibroblast [2]; [9]): 1
- Growth Rate (Fibroblast [2]; 6 h, replicate number 2, timepoint 6 hours): 0
- Growth Rate (Fibroblast [2]; [10]): 0
- Growth Rate (Fibroblast [2]; [11]): 0
- Growth Rate (Fibroblast [2]; [12]): 0
- Growth Rate (HEK-293T; 0 h, replicate number 2, timepoint 0 hours): 1
- Growth Rate (HEK-293T; [9]): 0
- Growth Rate (HEK-293T; [10]): 0
- Growth Rate (HEK-293T; [11]): 0
- Growth Rate (HEK-293T; [12]): 0
